Results from PubChem BioAssay AID588817 (The Scripps Research Institute Molecular Screening Center, 2011).
Active and inactive are the calls of the source.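 How the source made its calls: active means compounds cutting probe labeling of the enzyme in cells by at least 50% at 0.1 µM; inactive means under 50% inhibition at that dose.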

Biological target: Platelet-activating factor acetylhydrolase (Mus musculus) (UniProt Q60963)
Test: pPAFAH inhibition in transfected cells, late-stage follow-up, cell-based, gel-based competitive ABPP, fluorescence (AID 588817)
Details: HEK293T overexpressing mouse pPAFAH, 4 h; at 10 µM (top of the series)
How it was run: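 Material: mouse pPAFAH-transfected 293T cells; amount: lysate fractions at 1 mg/mL protein; medium: serum-free medium during compound treatment; compound dosing: 0.01–10 µM final, four concentrations; times: 4 h compound exposure, 30 min probe labelling, both 37 °C; signal: gel fluorescence band intensity after SDS-PAGE; controls: DMSO high control, blank-gel background low control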

Platelet-activating factor acetylhydrolase (Mus musculus), sequence (Q60963 whole entry, looked up): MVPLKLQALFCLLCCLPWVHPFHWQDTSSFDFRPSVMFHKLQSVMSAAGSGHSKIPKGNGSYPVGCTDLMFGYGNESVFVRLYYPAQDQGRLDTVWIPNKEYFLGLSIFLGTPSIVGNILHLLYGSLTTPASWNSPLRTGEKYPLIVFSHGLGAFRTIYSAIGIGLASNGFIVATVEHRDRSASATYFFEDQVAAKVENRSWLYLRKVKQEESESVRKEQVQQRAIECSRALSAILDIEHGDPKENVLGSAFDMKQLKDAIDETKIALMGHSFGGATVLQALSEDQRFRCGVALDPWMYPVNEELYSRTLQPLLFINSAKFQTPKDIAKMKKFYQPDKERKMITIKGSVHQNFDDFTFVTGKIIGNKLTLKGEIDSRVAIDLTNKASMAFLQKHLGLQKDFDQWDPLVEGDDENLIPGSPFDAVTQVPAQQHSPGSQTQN

In the case of `Cc1cc(N2CCN(C(=O)Oc3ccc(-c4ccccc4)cn3)CC2)c2ccccc2n1`, the inhibition is reported as 100% (active).
